≈ marks a conversion by molar mass, not a printed value.

Assay [1] deals with C. albicans. Briefly: Determination of MIC by broth microdilution. In kind it is cell-based. The following applies: Candida albicans, read-out: MICs, strain YEM30, wild-type strain. A general note: Broth dilution looks for growth in wells or tubes with falling amounts of substance.
The test system of assay [2] is C. albicans YEM30. Put plainly: G. mellonella-C. albicans infection model. Format: in vivo, Galleria mellonella. The following applies: 2 μg/larva, 2 h after infection. The procedure, abridged: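 Larvae were infected with 10 μL YEM30 (2 × 10^5 CFU/mL) into the last right foreleg. After 2 h they were injected with 10 μL of test compound (2 μg/larva), fluconazole (2 μg/larva) or PBS, then kept at 37°C in the dark. Death was no response to slight contact; survival was scored daily for 5 days (log-rank test). For fungal burden (40 larvae/group), six larvae/day were homogenized in PBS, serially diluted and plated on YPD.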

The test system of assay [3] is C. albicans YEM30. Put plainly: Drug resistance development test. Format: cell-based, Candida albicans.
Assay [4] deals with C. albicans. The following applies: subinhibitory concentrations; cited from earlier work.

Consider `OC(Cn1cncn1)(Cn1cncn1)c1ccc(F)cc1F` [FLC, Fluconazole], for which the MIC in the assay on C. albicans [1] turned out to be 1 µg/mL (≈ 3.27 µM); in the assay with C. albicans YEM30 [3] (Candida albicans, YEM30, read-out: MIC value after consecutive treatment) it was 8 µg/mL (≈ 26.1 µM). Moreover, in the assay with C. albicans YEM30 [2], the “fungal burden vs control group” value is “greatly reduced the fungal burden”. For the same molecule, in the assay with C. albicans YEM30 [2] (5 days), the “survival rate of infected larvae” value was found to be 73%. For the same molecule, in the assay with C. albicans YEM30 [3] (YEM30, consecutive treatment with 1/2 MIC, up to 40 days), the drug resistance development result is “developed drug resistance after being treated with 1/2 MIC of FLC for 5 days”.
`C/C=C/CCCC/C=C/CCCCC(=O)O[C@@H]1[C@@H](O)[C@@]2(CCC(C)C(O)C(C)C/C=C/c3ccccc3)O[C@H](C(=O)O)[C@@](O)(C(=O)O)[C@]1(C(=O)O)O2` (stereo partly drawn) [zaragozic acid B]: in the assay on C. albicans [4], the “farnesol levels compared to untreated cells” value was 8–10 folds.
